Laboratory results reported in ChEMBL document CHEMBL1255289, “In vitro antifungal activities of isavuconazole (BAL4815), voriconazole, and fluconazole against 1,007 isolates of zygomycete, Candida, Aspergillus, Fusarium, and Scedosporium species” (2008).
In brackets after ≈: the same amount, converted by molar mass.

How the values were obtained:
Format in all cases: functional
Aspergillus terreus = assay: Antifungal activity against Aspergillus terreus isolates after 48 hrs by CLSI M38-A procedure based assay; conditions: Aspergillus terreus, 48 h
Outline: (§1)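 Aspergillus isolates tested by CLSI M38-A broth microdilution at final 0.015–16 µg/ml and 35°C. Plates were read macroscopically at 48 h. The MIC was the lowest concentration producing complete inhibition of growth (MIC-0).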

Aspergillus fumigatus = assay: Antifungal activity against Aspergillus fumigatus isolates after 48 hrs by CLSI M38-A procedure based assay; conditions: Aspergillus fumigatus, 48 h; outline: as §1
Aspergillus flavus = assay: Antifungal activity against Aspergillus flavus isolates after 48 hrs by CLSI M38-A procedure based assay; conditions: Aspergillus flavus, 48 h; outline: as §1
Aspergillus niger = assay: Antifungal activity against Aspergillus niger isolates after 48 hrs by CLSI M38-A procedure based assay; conditions: Aspergillus niger, 48 h; outline: as §1
Aspergillus sp. = assay: Antifungal activity against Aspergillus sp. isolates after 48 hrs by CLSI M38-A procedure based assay; outline: as §1
Candida parapsilosis = assay: Antifungal activity against Candida parapsilosis isolates after 48 hrs by CLSI M27-A2 procedure based assay; conditions: Lodderomyces parapsilosis, 48 h
Outline: (§2)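 Candida isolates tested by CLSI M27-A2 broth microdilution at final 0.015–16 µg/ml, or 0.125–128 µg/ml for the comparator azole. Incubation was at 35°C with a visual read at 48 h. MIC-2 was the lowest concentration giving a prominent turbidity drop, about 50% growth inhibition.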

Candida albicans = assay: Antifungal activity against Candida albicans isolates after 48 hrs by CLSI M27-A2 procedure based assay; conditions: Candida albicans, 48 h; outline: as §2
Mucor [1] = assay: Antifungal activity against Mucor isolates assessed as lowest compound concentration that produced complete inhibition of microbial growth after 24 hrs by CLSI M38-A procedure based assay; conditions: Mucor, 24 h
Outline: (§3)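 Zygomycete isolates subcultured on potato dextrose or Sabouraud agar, then tested by CLSI M38-A broth microdilution. Drugs were serially diluted in plates at final 0.015–16 µg/ml and incubated at 35°C. Plates were read by eye at 24 h. MIC-0 was the lowest concentration giving complete growth inhibition.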

Mucor [2] = assay: Antifungal activity against Mucor isolates assessed as lowest compound concentration that produced slight growth or approximately 25% of that of growth control after 24 hrs by CLSI M38-A procedure based assay
Outline: (§4)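 Clinical isolates were kept at –70°C as spore suspensions in sterile water and subcultured on potato dextrose or Sabouraud agar before testing. Broth microdilution used DMSO stocks in trays stored at –70°C, with final drug 0.015–16 µg/ml.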

Rhizopus [3] = assay: Antifungal activity against Rhizopus isolates assessed as lowest compound concentration that produced complete inhibition of microbial growth after 24 hrs by CLSI M38-A procedure based assay; conditions: Rhizopus, 24 h; outline: as §3
Rhizopus [4] = assay: Antifungal activity against Rhizopus isolates assessed as lowest compound concentration that produced slight growth or approximately 25% of that of growth control after 24 hrs by CLSI M38-A procedure based assay
Outline: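 Rhizopus isolates tested by CLSI M38-A broth microdilution at final 0.015–16 µg/ml, 35°C, read by eye at 24 h.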

Absidia [5] = assay: Antifungal activity against Absidia isolates assessed as lowest compound concentration that produced complete inhibition of microbial growth after 24 hrs by CLSI M38-A procedure based assay; outline: as §3
Absidia [6] = assay: Antifungal activity against Absidia isolates assessed as lowest compound concentration that produced slight growth or approximately 25% of that of growth control after 24 hrs by CLSI M38-A procedure based assay; outline: as §4
Cunninghamella [7] = assay: Antifungal activity against Cunninghamella isolates assessed as lowest compound concentration that produced complete inhibition of microbial growth after 24 hrs by CLSI M38-A procedure based assay; outline: as §3
Cunninghamella [8] = assay: Antifungal activity against Cunninghamella isolates assessed as lowest compound concentration that produced slight growth or approximately 25% of that of growth control after 24 hrs by CLSI M38-A procedure based assay; outline: as §4
Syncephalastrum [9] = assay: Antifungal activity against Syncephalastrum isolates assessed as lowest compound concentration that produced complete inhibition of microbial growth after 24 hrs by CLSI M38-A procedure based assay; outline: as §3
Syncephalastrum [10] = assay: Antifungal activity against Syncephalastrum isolates assessed as lowest compound concentration that produced slight growth or approximately 25% of that of growth control after 24 hrs by CLSI M38-A procedure based assay; outline: as §4
Scedosporium apiospermum [11] = assay: Antifungal activity against Scedosporium apiospermum isolates assessed as lowest compound concentration that produced complete inhibition of microbial growth after 24 hrs by CLSI M38-A procedure based assay; conditions: Scedosporium apiospermum, 24 h
Scedosporium apiospermum [12] = assay: Antifungal activity against Scedosporium apiospermum isolates assessed as lowest compound concentration that produced slight growth or approximately 25% of that of growth control after 24 hrs by CLSI M38-A procedure based assay
Lomentospora prolificans [13] = assay: Antifungal activity against Scedosporium prolificans isolates assessed as lowest compound concentration that produced complete inhibition of microbial growth after 24 hrs by CLSI M38-A procedure based assay; conditions: Lomentospora prolificans, 24 h
Lomentospora prolificans [14] = assay: Antifungal activity against Scedosporium prolificans isolates assessed as lowest compound concentration that produced slight growth or approximately 25% of that of growth control after 24 hrs by CLSI M38-A procedure based assay
Nakaseomyces glabratus = assay: Antifungal activity against Candida glabrata isolates after 48 hrs by CLSI M27-A2 procedure based assay; conditions: Nakaseomyces glabratus, 48 h; outline: as §2
Candida tropicalis = assay: Antifungal activity against Candida tropicalis isolates after 48 hrs by CLSI M27-A2 procedure based assay; conditions: Candida tropicalis, 48 h; outline: as §2
Candida = assay: Antifungal activity against Candida sp. isolates after 48 hrs by CLSI M27-A2 procedure based assay
Outline: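 Candida isolates were stored at –70°C as yeast suspensions and subcultured on potato dextrose or Sabouraud agar before use. Broth microdilution used DMSO drug stocks, with final well concentrations of 0.015–16 or 0.125–128 µg/ml depending on the azole. Plates were incubated at 35°C and read macroscopically at 48 h. MIC-2 was the lowest concentration giving a prominent turbidity decrease (~50% growth inhibition).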

Pichia kudriavzevii = assay: Antifungal activity against Candida krusei isolates after 48 hrs by CLSI M27-A2 procedure based assay; outline: as §2
Fusarium [15] = assay: Antifungal activity against Fusarium sp. isolates assessed as lowest compound concentration that produced complete inhibition of microbial growth after 24 hrs by CLSI M38-A procedure based assay; conditions: Fusarium, 24 h
Fusarium [16] = assay: Antifungal activity against Fusarium sp. isolates assessed as lowest compound concentration that produced slight growth or approximately 25% of that of growth control after 24 hrs by CLSI M38-A procedure based assay

`C[C@@H](c1ncncc1F)[C@](O)(Cn1cncn1)c1ccc(F)cc1F` [VORICONAZOLE] was tested, and the MIC50 (Aspergillus terreus) was 1 µg/mL (≈ 2.86 µM), the MIC90 (Aspergillus terreus) was 1 µg/mL (≈ 2.86 µM) and the MIC50 (Aspergillus fumigatus) was 0.5 µg/mL (≈ 1.43 µM). It also gave an MIC90 (Aspergillus fumigatus) of 1 µg/mL (≈ 2.86 µM), an MIC50 (Aspergillus flavus) of 1 µg/mL (≈ 2.86 µM) and an MIC90 (Aspergillus flavus) of 1 µg/mL (≈ 2.86 µM). The MIC50 (Aspergillus niger) was 1 µg/mL (≈ 2.86 µM), the MIC90 (Aspergillus niger) was 1 µg/mL (≈ 2.86 µM) and the MIC (Aspergillus sp.) was 0.125 µg/mL (≈ 0.358 µM). For the same compound, the MIC (Candida parapsilosis) was under 0.015 µg/mL, the MIC50 (Candida parapsilosis) was under 0.015 µg/mL and the MIC90 (Candida parapsilosis) was 0.06 µg/mL (≈ 0.172 µM). It also gave an MIC50 (Candida albicans) of 0.03 µg/mL (≈ 0.0859 µM), an MIC90 (Candida albicans) of 0.06 µg/mL (≈ 0.172 µM) and an MIC50 (Mucor [1]) of over 16 µg/mL. The MIC90 (Mucor [1]) was over 16 µg/mL, the MIC50 (Mucor [2]) was 16 µg/mL (≈ 45.8 µM) and the MIC90 (Mucor [2]) was over 16 µg/mL. The MIC (Rhizopus [3]) was 8 µg/mL (≈ 22.9 µM), the MIC50 (Rhizopus [3]) was 8 µg/mL (≈ 22.9 µM) and the MIC90 (Rhizopus [3]) was 16 µg/mL (≈ 45.8 µM). The MIC50 (Rhizopus [4]) was 8 µg/mL (≈ 22.9 µM), the MIC90 (Rhizopus [4]) was over 16 µg/mL and the MIC (Absidia [5]) was 4 µg/mL (≈ 11.5 µM). The MIC (Absidia [6]) was 4 µg/mL (≈ 11.5 µM), the MIC (Cunninghamella [7]) was over 16 µg/mL and the MIC (Cunninghamella [8]) was 8 µg/mL (≈ 22.9 µM). It also gave an MIC (Syncephalastrum [9]) of 4 µg/mL (≈ 11.5 µM), an MIC (Syncephalastrum [10]) of 2 µg/mL (≈ 5.73 µM) and an MIC50 (Scedosporium apiospermum [11]) of 0.5 µg/mL (≈ 1.43 µM). It also gave an MIC90 (Scedosporium apiospermum [11]) of 1 µg/mL (≈ 2.86 µM), an MIC50 (Scedosporium apiospermum [12]) of 0.25 µg/mL (≈ 0.716 µM) and an MIC90 (Scedosporium apiospermum [12]) of 0.5 µg/mL (≈ 1.43 µM). It also gave an MIC (Lomentospora prolificans [13]) of 16 µg/mL (≈ 45.8 µM), an MIC (Lomentospora prolificans [14]) of 4 µg/mL (≈ 11.5 µM) and an MIC50 (Nakaseomyces glabratus) of 0.125 µg/mL (≈ 0.358 µM). For the same compound, the MIC90 (Nakaseomyces glabratus) was 1 µg/mL (≈ 2.86 µM), the MIC50 (Candida tropicalis) was 0.03 µg/mL (≈ 0.0859 µM) and the MIC90 (Candida tropicalis) was 0.06 µg/mL (≈ 0.172 µM). The MIC (Candida) was 0.006 µg/mL (≈ 0.0172 µM), the MIC (Pichia kudriavzevii) was 0.125 µg/mL (≈ 0.358 µM) and the MIC50 (Fusarium [15]) was 4 µg/mL (≈ 11.5 µM). The MIC90 (Fusarium [15]) was 16 µg/mL (≈ 45.8 µM), the MIC50 (Fusarium [16]) was 4 µg/mL (≈ 11.5 µM) and the MIC90 (Fusarium [16]) was 8 µg/mL (≈ 22.9 µM).

In the case of `OC(Cn1cncn1)(Cn1cncn1)c1ccc(F)cc1F` [FLUCONAZOLE], the MIC50 (Candida parapsilosis) was 0.5 µg/mL (≈ 1.63 µM), the MIC90 (Candida parapsilosis) was 1 µg/mL (≈ 3.27 µM) and the MIC50 (Candida albicans) was 0.25 µg/mL (≈ 0.816 µM). The MIC90 (Candida albicans) was 16 µg/mL (≈ 52.2 µM), the MIC50 (Nakaseomyces glabratus) was 16 µg/mL (≈ 52.2 µM) and the MIC90 (Nakaseomyces glabratus) was 32 µg/mL (≈ 104 µM). For the same compound, the MIC (Candida tropicalis) was 0.25 µg/mL (≈ 0.816 µM), the MIC50 (Candida tropicalis) was 0.25 µg/mL (≈ 0.816 µM) and the MIC90 (Candida tropicalis) was 2 µg/mL (≈ 6.53 µM). For the same compound, the MIC (Candida) was 0.25 µg/mL (≈ 0.816 µM) and the MIC (Pichia kudriavzevii) was 16 µg/mL (≈ 52.2 µM).
